CCR6 antagonist: CCR6 (human) receptor antagonism; actives 0.49% (n = 340,000); P51684; AID 493098; inhibition, % at 20 µM; CHO-K1 CCR6 PathHunter beta-arrestin, luminescence, CCL20-stimulated;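 active = compounds whose inhibition of the agonist-driven luminescence signal at 20 µM reaches about 50%, limit read from the data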;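 also: cells stimulated with CCL20 at 14 nM final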
APJ ag: APJ receptor agonism. P35414. CHO-K1 APJ PathHunter beta-arrestin, luminescence; 0% DMSO wells, 100% apelin. activation, % at 20 µM. actives 0.11% (n = 330,000);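 active = activation more than six SD over the plate average, tested at 20 µM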
Target sequence (P35414 whole entry, looked up): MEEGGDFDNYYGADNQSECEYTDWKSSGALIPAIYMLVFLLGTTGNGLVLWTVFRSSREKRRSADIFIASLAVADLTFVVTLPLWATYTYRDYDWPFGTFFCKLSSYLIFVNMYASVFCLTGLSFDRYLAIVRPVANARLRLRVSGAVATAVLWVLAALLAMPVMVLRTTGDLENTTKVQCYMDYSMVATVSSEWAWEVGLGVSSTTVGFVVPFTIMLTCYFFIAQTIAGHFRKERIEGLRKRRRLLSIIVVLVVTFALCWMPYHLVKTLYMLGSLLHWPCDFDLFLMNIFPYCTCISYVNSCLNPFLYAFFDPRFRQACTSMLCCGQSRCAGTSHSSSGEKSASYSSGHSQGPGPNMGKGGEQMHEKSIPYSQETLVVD
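Assay system – PathHunter CHO-K1 APJ (AGTRL-1) beta-arrestin reporter cells · Compound – one dose, 20 µM compound, 1% DMSO · Timing – compound 90 min 25 °C, reagent 1 h · Measured by – luminescence from split beta-galactosidase complementation, Galacton Star/Emerald II substrate · Measure – beta-arrestin recruitment to APJ as agonist activity, luminescent signal · Benchmarks – DMSO vs Apelin-13 10 nM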
APJ antag: antagonists of human APJ apelin receptor; AID 2521; actives 0.32% (n = 330,000); CHO-K1 APJ beta-arrestin complementation, luminescence; inhibition, % at 20 µM;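 active = inhibition above about 40% at 20 µM, limit read from the data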;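 also: cells challenged with 10 nM apelin-13 agonist together with compound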
EBI2 block: blocks human EBI2 receptor beta-arrestin signaling | inhibition, % at 5 µM | EBI2 beta-arrestin recruitment, luminescence, 7a,25-OHC stimulated | AID 651636 | actives 0.81% (n = 360,000) | P32249; in the data active = inhibition above about 38%;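 also: enzyme fragment complementation signal reports receptor beta-arrestin coupling in cells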
CXCR6 inh: inhibitors of human CXCR6 receptor; O00574; CHO-K1 PathHunter CXCR6 beta-arrestin, luminescence; actives 0.36% (n = 360,000); inhibition, % at 20 µM; in the data active = inhibition above about 34%, passing the limit was not always enough;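 also: antagonist mode with CXCL16 agonist at 10 nM final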
APJ antag confirm: APJ receptor antagonism confirmation. shares compounds with APJ antag. APJ beta-arrestin recruitment, luminescence, antagonist mode. inhibition, % at 20 µM. actives 66% (n = 950); in the data active = inhibition above about 50%
Each line names hits and unclear results; the compound was inactive in the other large screens (follow-up assays come after a bar, where shown). Hits are enriched below; roughly 1.5% of the tested compounds scored in any of these assays.

COc1cc(/C=C2\SC(=S)N(NC(=O)c3ccc(O)c(OC)c3)C2=O)ccc1O	CCR6 antagonist 57, APJ antag 61, CXCR6 inh 43 | APJ antag confirm 99
O=C(CNc1ccc(Br)cc1)c1ccc(Br)s1	CCR6 antagonist 66.3, APJ antag 65.8, CXCR6 inh 41.4 | APJ antag confirm 107.7
CC1CCN(Cc2c(C(=O)N/N=C/c3cc(Br)ccc3O)nnn2-c2nonc2N)CC1	none
CCOC(=O)C1CCN(C2CCN(C(=O)c3oc4c(F)cccc4c3C)CC2)CC1	none
O=C(Nc1nnc(SCc2ccc(F)cc2)s1)c1cnccn1	APJ antag 49 | APJ antag confirm 60
O=C1NC(=S)N/C1=C/c1cccc([N+](=O)[O-])c1O	APJ antag 43.2, CXCR6 inh 43.8 | APJ antag confirm 79.2
Cc1c(C(=O)NCc2ccc(Cl)c(Cl)c2)sc(=O)n1Cc1ccc(S(=O)(=O)N(C)C)cc1	none (no result: CCR6 antagonist, APJ ag, APJ antag)
Cc1ccc(/C=C2\CCC(C3CCCC3)C2=O)cc1 (stereo not drawn)	none
Cc1ccc(S(=O)(=O)/C(=C/Cl)NC(=O)c2ccccc2)cc1	none
C=CCNC(=S)NCc1cccnc1	none
Nc1c(N2CCCC2)c2ccccc2oc1=O	CCR6 antagonist 55.0, APJ antag 70.5 | APJ antag confirm 83.2
CCOC(=O)C1=C(C)N=c2s/c(=C/c3cccc([N+](=O)[O-])c3O)c(=O)n2C1c1ccc(OC)cc1OC (stereo not drawn)	CCR6 antagonist 63.6, APJ antag 56.6, CXCR6 inh 40.8 | APJ antag confirm 97.8
Cn1c(=O)c2c(nc(N3CCc4ccccc4C3)n2Cc2ccc(Br)cc2)n(C)c1=O	none
Cc1ccc(C)c(NC(=S)N/N=C2/CCCCc3ccccc32)c1	APJ antag 47 | APJ antag confirm 84
COc1cc(/C=C2\SC(=S)N(NS(=O)(=O)c3ccccc3)C2=O)ccc1O	APJ antag 41 | APJ antag confirm 73
CSc1ccccc1OCc1cc(C(=O)N[C@H]2CCCCNC2=O)no1	none
CCN1/C(=C/C=C/c2sc3ccccc3[n+]2CC)Sc2ccccc21	APJ antag 49.0 | APJ antag confirm 120.9
Cc1nc(SCC(=O)Nc2ccccc2C(F)(F)F)c2c(=O)n(C)c(=O)n(C)c2n1	none
CCC(C)Sc1cc(-c2nc3ccc(C)cn3c2NCc2ccccc2)ccc1OC (stereo not drawn)	none (no result: APJ ag, APJ antag)
O=C(CC(Cc1ccccc1)c1ccco1)NC1CCCCC1 (stereo not drawn)	none
CCSc1nnc(NC(=O)c2ccccn2)s1	APJ antag 44 | APJ antag confirm 60
CCOC(=O)c1c(C)nc2sc(C(=O)Nc3ccc(C(C)=O)cc3)c(N)c2c1-c1ccc(OC)cc1	APJ antag 51.1 | APJ antag confirm inactive
O=C1/C(=C/c2cccc(F)c2)CSc2sccc21	none
COC(=O)c1cc(C(=O)NCC2CCCCC2)cc([N+](=O)[O-])c1	none
COc1ccc(NC(=O)/C(Cl)=C(/Cl)S(=O)Cc2ccccc2Cl)cn1 (stereo not drawn)	CCR6 antagonist 96, APJ antag 79 (no result: EBI2 block, CXCR6 inh) | APJ antag confirm 104
N#Cc1c(N2CCN(C(=O)c3ccccc3Cl)CC2)nc(-c2ccccc2)c2c1CCCC2	none
N#C/C(=N/Nc1ccccc1[N+](=O)[O-])C(N)=S	APJ antag 40.2 | APJ antag confirm 104.6
CCN(c1ccccc1)S(=O)(=O)c1ccc2[nH]c(=O)c(=O)[nH]c2c1	none
CCN(CC(=O)NC1CCS(=O)(=O)C1)c1nc(-c2ccccc2)nc2ccccc12 (stereo not drawn)	none
CN(C)/C=C/C(=O)c1cccc(Oc2ncccn2)c1	none
O=C(CCc1nc2ccccc2c(=O)[nH]1)Nc1cc(Cl)ccc1N1CCCCC1	none
Clc1ccc(-c2ccccc2)cn1	none
O=[N+]([O-])c1ccc(N2CCN(S(=O)(=O)c3ccccc3)CC2)c2cccnc12	CCR6 antagonist 52.0, APJ antag 45.8 | APJ antag confirm 64.7
NNc1nc(-c2ccccc2)cc(-c2ccc(Br)cc2)n1	APJ antag 72.8 | APJ antag confirm 104.6
COc1ccc(NC(=O)CS(=O)(=O)c2ccc(C)cc2)c(OC)c1	APJ antag 109.5 | APJ antag confirm inactive
COc1ccc(NC(=O)c2ccc3c(c2)C(=O)N(CC2CCCO2)C3=O)cc1O (stereo not drawn)	none
O=C1NN(c2cccc(Br)c2)C(=O)/C1=C\c1ccc(O)cc1	none

Screening data: PubChem, Sanford-Burnham Center for Chemical Genomics
